PMI act hi M6P: human PMI activators, high substrate, primary screen, biochemical, fluorescence intensity, near-saturating mannose 6-phosphate. hit rate 0.34% among 190,000. coupled PMI enzyme assay, resazurin fluorescence, 20 min; active compounds read high; 1 = untreated enzyme, 0 = substrate-free blank. activation factor at 20 µM;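 active = activation factor of 2 or more at 20 µM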
Target sequence (P34949 whole entry, looked up): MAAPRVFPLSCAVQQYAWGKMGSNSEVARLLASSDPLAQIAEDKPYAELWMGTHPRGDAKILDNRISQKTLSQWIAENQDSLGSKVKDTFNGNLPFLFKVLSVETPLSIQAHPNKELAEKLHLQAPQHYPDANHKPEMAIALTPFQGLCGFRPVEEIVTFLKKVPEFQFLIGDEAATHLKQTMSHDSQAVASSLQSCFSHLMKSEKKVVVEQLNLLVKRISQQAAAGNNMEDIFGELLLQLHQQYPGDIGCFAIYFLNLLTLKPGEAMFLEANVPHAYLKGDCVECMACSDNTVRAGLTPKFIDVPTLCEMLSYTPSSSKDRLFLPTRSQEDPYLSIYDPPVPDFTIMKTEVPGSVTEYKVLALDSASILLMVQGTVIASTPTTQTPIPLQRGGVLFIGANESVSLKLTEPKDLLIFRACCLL
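Test system: human PMI in coupled enzyme assay; Input: PMI at 15 ng/mL final; Medium: HEPES buffer, pH 7.4; Schedule: 20 min incubation at room temperature; Technique: resorufin fluorescence at Ex 544/Em 590 nm; Compound: 20 µM single dose; Probe or stimulus: Near-saturating mannose-6-phosphate, 1.0 mM.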
Diaphorase act: compounds boosting diaphorase resazurin reduction – biochemical, uHTS, resorufin fluorescence, counter-screen for diaphorase-coupled primary assays, primary screen; Diaphorase/resazurin coupled assay, 16 min; active compounds read high; 1 = vehicle wells, 0 = NADH-free wells; activation factor at 20 µM; hit rate 0.005% among 190,000; AID 1229, 2008;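 active = diaphorase activity raised at least twofold by the compound at 20 µM; inactive = activation factor below 2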
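Test system: Clostridium kluyveri diaphorase, purified enzyme. Buffer or medium: 50 mM HEPES pH 7.4 buffer plus MgCl2 and Tween 20. Also added: 0.114 mM NADH and 0.1 mM resazurin, final amounts. Dosing: compound 20 µM once, DMSO 1%. Schedule: 16 min enzyme reaction, ambient temperature. Detection: fluorescence of resorufin, 544 nm excitation, 590 nm emission.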
PMI activator: activators of human PMI, primary screen, biochemical, fluorescence intensity, near-Km mannose 6-phosphate; Mannose-6-phosphate isomerase (Homo sapiens), P34949; purified human PMI, coupled resazurin fluorescence, 20 min; active compounds read high; 1 = vehicle control, 0 substrate-free wells; activation factor at 20 µM; hit rate 0.005% among 190,000;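 active = activation factor of 2 or more at 20 µM, relative to plate controls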
Diaphorase inh: diaphorase inhibitors and chemical oxidizers, primary screen, counter-screen for diaphorase-coupled primary assays, biochemical, uHTS, resorufin fluorescence; hit rate 0.69% among 190,000; AID 1217, 2008; diaphorase resazurin-to-resorufin fluorescence, NADH, 16 min; bacterial (C. kluyveri) enzyme, not human; inhibition, % at 20 µM;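 active = primary screen inhibition at 20 µM above a set limit, cut at about 50% in these data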;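 also: plate controls were DMSO with full reaction for no effect and wells lacking NADH for full effect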
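Assay system – diaphorase enzyme from Clostridium kluyveri · Amount – diaphorase 0.14 U/mL (working solution) · Times – reaction incubation of 16 min at room temperature · Controls – No-NADH positive control and DMSO neutral control · Signal – resorufin fluorescence 544/590 nm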
G6PDH counter: L. mesenteroides G6PDH inhibitors, counter-screen for G6PDH-coupled screening assays, biochemical, Leuconostoc mesenteroides enzyme. hit rate 0.12% among 200,000. glucose-6-phosphate dehydrogenase [Leuconostoc mesenteroides]. inhibition, % at 5 µM. Purified L. mesenteroides G6PDH, diaphorase/resazurin coupled fluorescence, 45 min. AID 1020, 2008; in the data active = inhibition above about 50%
* hit, by the source's call. Shown are actives, neighbours in structure and some others; about 1.1% of the full set was active somewhere.

For Cc1cc(-c2csc(N)n2)c(C)n1CCC(C)C the results were PMI act hi M6P 1.9, Diaphorase act 0.8, PMI activator 1.6, Diaphorase inh 17 and G6PDH counter 6.
CN1c2ccccc2C(C)(C)C12CCCC(=O)N2 (centres undefined) was read as PMI act hi M6P 2*, Diaphorase act 1, PMI activator 1.4, Diaphorase inh -4 and G6PDH counter 1.
For Cc1ccc(SCC(=O)NC(=O)NCCC(C)C)c(C)c1 the results were PMI act hi M6P 1, Diaphorase act 0.8, PMI activator 0.9, Diaphorase inh 16 and G6PDH counter 4.
Screening CC(C)C[C@H](N)c1cn([C@@H](CCCCN)C(=O)N2CCNCC2)nn1 returned PMI act hi M6P 1.1, Diaphorase act 1, PMI activator 1.1, Diaphorase inh -5 and G6PDH counter 8.
Screening Cc1ccc2[nH]c(=O)c(C(c3nnnn3CC3CCCO3)N3CCc4ccccc4C3)cc2c1 (centres undefined) returned PMI act hi M6P 1.1, Diaphorase act 0.4, PMI activator 0.8, Diaphorase inh 63* and G6PDH counter 11.
Cn1c(=O)n(C)c2cc(NC(=O)c3ccccc3[N+](=O)[O-])c(Br)cc21 was read as PMI act hi M6P 1, Diaphorase act 1.1, PMI activator 0.9, Diaphorase inh -9 and G6PDH counter 13.
COc1ccc(NC(=O)CSc2nc3c(c(-c4cccs4)c2C#N)CN(C)CC3)cc1OC was read as PMI act hi M6P 0.4, Diaphorase act 0.4, PMI activator 0.4, Diaphorase inh 57* and G6PDH counter 14.
`Nc1cccc2nc3ccccc3cc12` gave PMI act hi M6P 0.9, Diaphorase act 0.9, PMI activator 0.9, Diaphorase inh 10 and G6PDH counter 0.
COc1ccccc1/C=C/CN1CCCC(CCC(=O)NCc2ccccc2F)C1 (centres undefined) was read as PMI act hi M6P 0.9, Diaphorase act 0.9, PMI activator 0.9, Diaphorase inh 9 and G6PDH counter 15.
`CC(=O)c1ccc2noc(-c3ccc(F)cc3)c2c1` gave PMI act hi M6P 2.1*, Diaphorase act 0.9, PMI activator 1.7, Diaphorase inh 14 and G6PDH counter 1.
For c1ccc(-c2nnc(CN3CCCc4ccccc43)o2)cc1 the results were PMI act hi M6P 2.1*, Diaphorase act 1, PMI activator 1.5, Diaphorase inh 0 and G6PDH counter 4.
`O=C(CCN1C(=O)c2cccc3cccc(c23)C1=O)Nc1ccon1` gave PMI act hi M6P 0.8, Diaphorase act 0.8, PMI activator 0.9, Diaphorase inh 15 and G6PDH counter 2.
CCCCNC(=O)N1CCN(Cc2cccc(F)c2)CC1 was read as PMI act hi M6P 1, Diaphorase act 0.9, PMI activator 1.1, Diaphorase inh 13 and G6PDH counter 12.
`COc1ccc2c(C)cc(=S)[nH]c2c1` gave PMI act hi M6P 2.5*, Diaphorase act 0.8, PMI activator 1.6, Diaphorase inh 16 and G6PDH counter 3.
COCCCn1c(=O)c2ccccc2c2ccccc2c1=O was read as PMI act hi M6P 1.1, Diaphorase act 1.1, PMI activator 1.1, Diaphorase inh -8 and G6PDH counter 6.
CC1CCC/C(=N\Nc2ccc(Cl)c(C(=O)O)c2)C1 (centres undefined) was read as PMI act hi M6P 2.1*, Diaphorase act 0.9, PMI activator 1.7, Diaphorase inh 8 and G6PDH counter 17.
Screening COc1ccc(CC(=O)N/N=C(/C)c2ccco2)cc1 returned PMI act hi M6P 1, Diaphorase act 0.9, PMI activator 0.9, Diaphorase inh 8 and G6PDH counter 14.
CCOc1ccc(S(=O)(=O)NCCCl)cc1 was read as PMI act hi M6P 1, Diaphorase act 1.1, PMI activator 1, Diaphorase inh -5 and G6PDH counter 14.
For Fc1cccc(Cl)c1CNc1ccc(N2CCCC2)cc1 the results were PMI act hi M6P 0.2, Diaphorase act 0.2, PMI activator 0.1, Diaphorase inh 79* and G6PDH counter 22.
For CSc1nncc(/C(C)=N\Nc2ccccc2C)n1 the results were PMI act hi M6P 2.2*, Diaphorase act 1, PMI activator 1.8, Diaphorase inh 3 and G6PDH counter -3.
Screening O=C(CCN1CCN(c2ccccc2)CC1)N/N=C/c1ccc(O)c(O)c1O returned PMI act hi M6P 0.4, Diaphorase act 0.4, PMI activator 0.4, Diaphorase inh 64* and G6PDH counter 33.
Screening CCCC1Nc2ccc(C(=O)O)cc2C2C=CCC12 (centres undefined) returned PMI act hi M6P 2*, Diaphorase act 0.9, PMI activator 1.6, Diaphorase inh 10 and G6PDH counter 11.
For CN1C(=O)C2(Nc3ccccc3-c3nc4ccccc4n32)c2ccccc21 (centres undefined) the results were PMI act hi M6P 1, Diaphorase act 0.2, PMI activator 0.9, Diaphorase inh 84* and G6PDH counter 1.
Screening CC(OC(=O)CCc1nc2ccccc2c(=O)[nH]1)C(=O)c1ccc(C(C)(C)C)cc1 (centres undefined) returned PMI act hi M6P 1, Diaphorase act 0.9, PMI activator 0.8, Diaphorase inh 11 and G6PDH counter 10.
For O=C(NCCO)Nc1ccc2nc(-c3ccco3)c(-c3ccco3)nc2c1 the results were PMI act hi M6P 0.8, Diaphorase act 0.3, PMI activator 1.3, Diaphorase inh 74* and G6PDH counter 31.
`CCCCNc1nc(=S)n(-c2ccccc2)c(C)c1C(C)=O` gave PMI act hi M6P 0.9, Diaphorase act 0.3, PMI activator 0.9, Diaphorase inh 71* and G6PDH counter 2.
`CCN(CC)C(=O)c1ccc2nc3ccccc3nc2c1` gave PMI act hi M6P 2.2*, Diaphorase act 0.9, PMI activator 1.6, Diaphorase inh 14 and G6PDH counter 8.
For CCO[C@H]1OC(C(=O)N2CCN(C)CC2)=C[C@@H](c2ccc(C(F)(F)F)cc2)[C@@H]1CCCO the results were PMI act hi M6P 1, Diaphorase act 0.3, PMI activator 0.9, Diaphorase inh 74* and G6PDH counter 18.
CCOc1ccc(Nc2ccc(N3C(=O)CCC3=O)cc2[N+](=O)[O-])cc1 was read as PMI act hi M6P 0.9, Diaphorase act 0.9, PMI activator 1, Diaphorase inh 11 and G6PDH counter 1.

Screening results from PubChem.
